What all share (experiment): inhibitors of PAD1, PAD2, PAD3 and PAD4, late-stage follow-up, selectivity assay for PAD4 inhibitor project, biochemical, colorimetric, BAEE substrate, recombinant enzymes (AID 588560)
Experiment [1] has as its target Protein-arginine deiminase type-3 (Homo sapiens) (UniProt Q9ULW8). The conditions noted are these: recombinant PAD1-4, BAEE citrulline colorimetric, 15 min; PAD3; at 10 µM; active compounds read high. The procedure, abridged: (§1)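 Material: recombinant PAD1, PAD2, PAD3 or PAD4 enzyme, one isozyme per assay. Probe or stimulus: 10 mM BAEE. Detection: colorimetric citrulline detection with diacetyl monoxime/thiosemicarbazide, absorbance 540 nm. Timing: 15 min preincubation and 15 min reaction at 37 °C. Medium: Tris pH 7.6 buffer with CaCl2 and DTT.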

Experiment [2] deals with Protein-arginine deiminase type-1 (Homo sapiens) (UniProt Q9ULC6). The conditions noted are these: recombinant PAD1-4, BAEE citrulline colorimetric, 15 min; PAD1; at 10 µM; active compounds read high. In outline:
as §1

Experiment [3] deals with Protein-arginine deiminase type-2 (Homo sapiens) (UniProt Q9Y2J8). To be noted: recombinant PAD1-4, BAEE citrulline colorimetric, 15 min; PAD2; at 10 µM; active compounds read high. The procedure, abridged: as §1
Sequence of Protein-arginine deiminase type-2 (Homo sapiens) (Q9Y2J8 whole entry, looked up): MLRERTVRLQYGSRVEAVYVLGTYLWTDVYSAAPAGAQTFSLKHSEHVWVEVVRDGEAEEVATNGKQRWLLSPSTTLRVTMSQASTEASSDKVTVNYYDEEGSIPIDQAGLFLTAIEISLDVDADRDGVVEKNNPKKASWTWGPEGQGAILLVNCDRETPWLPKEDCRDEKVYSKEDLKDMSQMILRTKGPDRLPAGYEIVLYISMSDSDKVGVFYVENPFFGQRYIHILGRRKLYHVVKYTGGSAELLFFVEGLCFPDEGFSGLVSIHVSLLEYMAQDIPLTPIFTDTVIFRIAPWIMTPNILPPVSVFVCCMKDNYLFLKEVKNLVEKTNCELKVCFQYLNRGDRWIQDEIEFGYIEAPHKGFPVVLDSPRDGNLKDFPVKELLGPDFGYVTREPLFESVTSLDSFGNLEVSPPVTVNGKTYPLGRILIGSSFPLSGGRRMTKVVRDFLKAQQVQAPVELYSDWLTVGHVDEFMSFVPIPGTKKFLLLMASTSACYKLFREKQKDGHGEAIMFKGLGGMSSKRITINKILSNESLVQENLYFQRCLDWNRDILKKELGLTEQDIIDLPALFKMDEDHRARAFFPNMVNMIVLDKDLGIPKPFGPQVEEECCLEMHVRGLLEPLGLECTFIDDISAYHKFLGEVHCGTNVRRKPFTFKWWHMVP
Experiment [4] has as its target Protein-arginine deiminase type-4 (Homo sapiens) (UniProt Q9UM07). To be noted: recombinant PAD1-4, BAEE citrulline colorimetric, 15 min; PAD4; at 10 µM; active compounds read high. In outline:
as §1

The source made the active and inactive calls.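 The calls were made as follows: active = inhibition of 50% or more against any one of four protein arginine deiminase enzymes; inactive = the rest.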

Sequence of Protein-arginine deiminase type-1 (Homo sapiens) (Q9ULC6 whole entry, looked up): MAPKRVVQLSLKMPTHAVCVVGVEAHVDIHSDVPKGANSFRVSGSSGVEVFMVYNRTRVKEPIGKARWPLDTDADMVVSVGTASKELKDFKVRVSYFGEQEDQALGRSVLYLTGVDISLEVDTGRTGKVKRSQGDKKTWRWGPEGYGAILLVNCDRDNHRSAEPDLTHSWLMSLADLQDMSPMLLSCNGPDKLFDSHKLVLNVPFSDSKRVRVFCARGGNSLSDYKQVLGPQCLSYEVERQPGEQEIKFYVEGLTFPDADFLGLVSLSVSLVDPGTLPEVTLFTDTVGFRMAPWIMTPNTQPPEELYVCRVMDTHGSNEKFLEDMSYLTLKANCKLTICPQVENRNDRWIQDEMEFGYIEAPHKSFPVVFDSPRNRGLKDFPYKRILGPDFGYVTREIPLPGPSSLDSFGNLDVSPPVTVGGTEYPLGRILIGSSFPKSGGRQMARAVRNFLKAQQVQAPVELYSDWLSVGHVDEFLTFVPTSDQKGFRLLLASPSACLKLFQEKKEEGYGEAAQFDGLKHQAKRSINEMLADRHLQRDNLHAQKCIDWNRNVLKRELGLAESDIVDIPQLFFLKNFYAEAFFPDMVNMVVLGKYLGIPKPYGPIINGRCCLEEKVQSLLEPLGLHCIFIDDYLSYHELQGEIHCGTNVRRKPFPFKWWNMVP
Sequence of Protein-arginine deiminase type-4 (Homo sapiens) (Q9UM07 whole entry, looked up): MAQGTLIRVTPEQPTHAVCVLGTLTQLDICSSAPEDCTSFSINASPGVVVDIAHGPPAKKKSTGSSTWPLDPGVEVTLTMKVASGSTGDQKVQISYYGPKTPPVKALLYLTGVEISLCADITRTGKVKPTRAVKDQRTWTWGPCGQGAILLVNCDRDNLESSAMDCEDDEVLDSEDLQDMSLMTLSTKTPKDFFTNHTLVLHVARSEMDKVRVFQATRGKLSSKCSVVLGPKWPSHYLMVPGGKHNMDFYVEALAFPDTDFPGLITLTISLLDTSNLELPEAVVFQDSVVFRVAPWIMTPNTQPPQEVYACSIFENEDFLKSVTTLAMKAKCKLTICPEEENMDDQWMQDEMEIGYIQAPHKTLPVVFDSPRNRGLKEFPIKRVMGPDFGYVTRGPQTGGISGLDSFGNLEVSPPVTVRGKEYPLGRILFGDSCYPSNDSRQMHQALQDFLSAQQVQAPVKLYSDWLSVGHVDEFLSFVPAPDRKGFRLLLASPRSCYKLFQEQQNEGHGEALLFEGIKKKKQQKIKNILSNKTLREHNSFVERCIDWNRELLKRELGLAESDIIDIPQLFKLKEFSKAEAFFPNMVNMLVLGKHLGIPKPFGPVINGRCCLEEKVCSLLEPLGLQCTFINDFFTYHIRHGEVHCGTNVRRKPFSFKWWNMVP
Sequence of Protein-arginine deiminase type-3 (Homo sapiens) (Q9ULW8 whole entry, looked up): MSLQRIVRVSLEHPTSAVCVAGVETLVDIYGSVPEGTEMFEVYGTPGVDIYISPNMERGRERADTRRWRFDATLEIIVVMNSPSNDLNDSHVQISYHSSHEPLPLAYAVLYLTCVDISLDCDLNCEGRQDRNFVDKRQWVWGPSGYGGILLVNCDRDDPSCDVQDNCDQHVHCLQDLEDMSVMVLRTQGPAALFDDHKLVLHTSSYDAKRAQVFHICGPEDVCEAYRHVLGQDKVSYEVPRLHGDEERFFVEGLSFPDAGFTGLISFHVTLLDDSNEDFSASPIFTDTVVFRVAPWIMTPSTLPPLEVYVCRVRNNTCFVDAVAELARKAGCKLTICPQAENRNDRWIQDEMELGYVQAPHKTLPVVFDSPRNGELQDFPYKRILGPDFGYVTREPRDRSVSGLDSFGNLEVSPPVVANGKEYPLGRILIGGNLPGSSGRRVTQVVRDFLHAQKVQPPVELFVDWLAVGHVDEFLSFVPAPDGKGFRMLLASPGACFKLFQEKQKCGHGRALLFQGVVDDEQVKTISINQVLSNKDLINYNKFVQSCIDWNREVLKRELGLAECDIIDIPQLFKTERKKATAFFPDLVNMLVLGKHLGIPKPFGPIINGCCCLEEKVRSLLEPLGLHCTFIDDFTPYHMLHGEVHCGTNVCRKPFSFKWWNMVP

As a reminder, the inhibition is the drop in the measured response relative to a control, in per cent. For `COC(=O)c1cccc(-c2ccc3c(n2)C(=O)C(N)=CC3=O)n1`, the inhibition in experiment [1] is 84%; in experiment [2], 75%; in experiment [3], 92%.
On the same counts, the results for `COC(=O)c1nc(C(C)=O)c2[nH]c3ccccc3c2c1C` are -20% (inactive), 5% (inactive) and -29% (inactive).
For `COC1=C(Br)C(=O)c2nc(-c3ccccn3)ccc2C1=O`, the inhibition was 100% in experiment [1], 91% in experiment [4], 50% in experiment [2] and 62% in experiment [3].
In the same order, the values of `O=C1C(O)=C(O)C(=O)c2ncccc21` are 96%, 83%, 39% (inactive) and 41% (inactive).
On to `COC(=O)c1nnc(C(=O)OC)c(-c2ccc3c([N+](=O)[O-])c(OC)ccc3n2)n1`, for which the inhibition is 18% (inactive) in experiment [1], -38% (inactive) in experiment [2] and 7% (inactive) in experiment [3].
On the same counts, the results for `NC1=CC(=O)c2ccc(-c3ccccn3)nc2C1=O` are 90%, 73% and 101%.
In the case of `NC1=CC(=O)c2cccnc2C1=O`, the inhibition was 100% in experiment [1], 99% in experiment [4], 70% in experiment [2] and 89% in experiment [3].
Consider `NC1=C(N)C(=O)c2ccccc2C1=O`, for which the inhibition in experiment [1] was 44% (inactive); in experiment [4], 43% (inactive); in experiment [2] it was 22% (inactive); in experiment [3] it was 28% (inactive).
In the case of `CCOC(=O)c1nc(C(=O)OCC)c(C(=O)OCC)c(-c2ccc(OC)c(OC)c2OCc2ccccc2)c1C`, the inhibition is -7% (inactive) in experiment [1], -15% (inactive) in experiment [2] and -31% (inactive) in experiment [3].
As for `NC1=CC(=O)c2ccc(-c3cccc(C(=O)O)n3)nc2C1=O`, the inhibition was 97% in experiment [1], 98% in experiment [4], 71% in experiment [2] and 85% in experiment [3].
`COc1ccc2ncccc2c1[N+](=O)[O-]`: the results for the inhibition in experiment [1], in experiment [2] and in experiment [3] were 19% (inactive), -12% (inactive) and 17% (inactive), respectively.
In the same order, the values of `COc1ccc2nc(C#N)ccc2c1` are 8% (inactive), -37% (inactive) and 35% (inactive).
`O=C1C=C(Br)C(=O)c2ncccc21`: the inhibition was 76% in experiment [1], 56% in experiment [4], -17% (inactive) in experiment [2] and 14% (inactive) in experiment [3].
In the case of `O=C(O)c1cccc(-c2ccc3ccc(Br)c(OCc4ccccc4)c3n2)n1`, the inhibition in experiment [1] was -7% (inactive); in experiment [2], -23% (inactive); in experiment [3], -18% (inactive).
As to `COC1=CC(=O)c2nc(C#N)ccc2C1=O`, the inhibition in experiment [1] was 99%; in experiment [4] it was 97%; in experiment [2], 68%; in experiment [3], 88%.
Regarding `COC1=C(I)C(=O)c2nc(C#N)ccc2C1=O`, the inhibition in experiment [1] is 98%; in experiment [4] it was 97%; in experiment [2] it was 60%; in experiment [3], 63%.
For the compound `COC1=C(N)C(=O)c2ncccc2C1=O`, the inhibition in experiment [1] is 100%; in experiment [4] it was 87%; in experiment [2], 57%; in experiment [3], 78%.
On to `O=C1C(Br)=CC(=O)c2ncccc21`, for which the inhibition in experiment [1] is 10% (inactive); in experiment [4], 10% (inactive); in experiment [2], -57% (inactive); in experiment [3], 12% (inactive).
`COC(=O)c1nnc(C(=O)OC)c(-c2ccc3cc(OC)ccc3n2)n1`: the results for the inhibition in experiment [1], in experiment [2] and in experiment [3] were 15% (inactive), -21% (inactive) and -14% (inactive), respectively.
On the same counts, the results for `COC(=O)c1cc(-c2ccccc2)c(C(=O)OC)c(-c2ccc3ccccc3n2)n1` are 16% (inactive), -20% (inactive) and -18% (inactive).
Take `NC1=CC(=O)c2ccc(-c3cc(C(=O)O)ccc3N)nc2C1=O`: the inhibition in experiment [1] is 8% (inactive); in experiment [4], 13% (inactive); in experiment [2], -13% (inactive); in experiment [3], -19% (inactive).
With `COC(=O)c1nc(C(=O)OC)c(NC(C)=O)c(-c2ccccc2Br)c1C`, the inhibition is -30% (inactive) in experiment [1], -20% (inactive) in experiment [2] and -19% (inactive) in experiment [3].
Regarding `COC(=O)c1nc(C(=O)OC)c(N)c(-c2ccccc2Br)c1C`, the inhibition in experiment [1] is -30% (inactive); in experiment [2] it was -6% (inactive); in experiment [3], -22% (inactive).
On the same counts, the results for `COc1ccc2nc(C#N)ccc2c1[N+](=O)[O-]` are 16% (inactive), -24% (inactive) and 2% (inactive).
On the same counts, the results for `COC(=O)c1nnc(C(=O)OC)c(-c2ccc3ccccc3n2)n1` are 24% (inactive), -41% (inactive) and -13% (inactive).
On the same counts, the results for `COC1=C(Br)C(=O)c2ncccc2C1=O` are 7% (inactive), 75% and 88%.
On to `COC(=O)c1nc(-c2ccc3c(n2)C(=O)C(Br)=CC3=O)c2[nH]c3ccccc3c2c1C`, for which the values for the inhibition in experiment [1], in experiment [2] and in experiment [3] were -16% (inactive), -24% (inactive) and -15% (inactive), respectively.
Take `COC(=O)c1cccc(-c2ccc3c(n2)C(=O)C(Br)=CC3=O)n1`: the inhibition in experiment [1] is -43% (inactive); in experiment [2], 0% (inactive); in experiment [3], -26% (inactive).
On the same counts, the results for `COC(=O)c1cccc(-c2ccc3ccc(Br)c(O)c3n2)n1` are -28% (inactive), -5% (inactive) and -22% (inactive).
